Laboratory results reported in ChEMBL document CHEMBL1141679, “Design, synthesis, biochemical, and biological evaluation of nitrogen-containing trifluoro structural modifications of combretastatin A-4” (Bioorg Med Chem Lett, 2008).
≈ marks a conversion by molar mass, not a printed value.

What was measured:
NCI-H460 = assay: Cytotoxicity against human NCI-H460 cells after 48 hrs by SRB assay; type: functional; settings: NCI-H460, 48 h
Method in brief: (§1)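 Cells were seeded in culture medium with 5% fetal bovine serum and incubated 24 h, then serial dilutions of compound were added. After 48 h, cells were fixed with trichloroacetic acid and stained with sulforhodamine B, and optical density was read on a plate reader. GI50 is the concentration giving a 50% reduction in net protein increase, calculated from optical density.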

DU-145 = assay: Cytotoxicity against human DU145 cells after 48 hrs by SRB assay; type: functional; settings: DU-145, 48 h; method in brief: as §1
[1] = Inhibition of calf brain tubulin polymerization; design: species or system Bos taurus
Method in brief: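 Tubulin was purified from calf brain. Assembly was followed by turbidity at 350 nm. IC50 was obtained by nonlinear regression of the data.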

Row | Compound | GI50 (NCI-H460) [µg/mL] | GI50 (DU-145) [µg/mL] | IC50 [1] [nM]
1 | COc1ccc(/C=C\c2cc(F)c(F)c(F)c2)c([N+](=O)[O-])c1 | > 5 | > 5 | 
2 | COc1ccc(/C=C\c2cc(OC)c(OC)c(OC)c2)c(N)c1 | 0.0012 (≈ 0.00381 µM) | 0.0016 (≈ 0.00507 µM) | 1400
3 | COc1ccc(/C=C\c2cc(F)c(F)c(F)c2)cc1[N+](=O)[O-] | > 5 | > 5 | > 40000
4 | COc1ccc(/C=C\c2cc(F)c(F)c(F)c2)cc1N | 0.11 (≈ 0.394 µM) | 0.072 (≈ 0.258 µM) | 2900
5 | COc1ccc(/C=C\c2cc(F)c(F)c(F)c2)cc1O | 0.2 (≈ 0.714 µM) | 0.04 (≈ 0.143 µM) | 4500
6 | COc1ccc(/C=C\c2cc(OC)c(OC)c(OC)c2)cc1O [COMBRETASTATIN A4] | 0.0006 (≈ 0.0019 µM) | 0.0008 (≈ 0.00253 µM) | 
7 | COc1ccc(/C=C\c2cc(F)c(F)c(F)c2)c(N)c1 | > 5 | 4.3 (≈ 15.4 µM) | 
8 | COc1ccc(/C=C/c2cc(F)c(F)c(F)c2)c(N)c1 | > 5 | > 5 | 
9 | COc1ccc(/C=C/c2cc(F)c(F)c(F)c2)c([N+](=O)[O-])c1 | > 5 | > 5 | 
10 | COc1ccc(/C=C/c2cc(F)c(F)c(F)c2)cc1N | > 5 | > 5 | > 40000
11 | COc1ccc(/C=C/c2cc(F)c(F)c(F)c2)cc1[N+](=O)[O-] | > 5 | > 5 | > 40000
12 | COc1ccc(/C=C\c2cc(OC)c(OC)c(OC)c2)cc1N | 0.00068 (≈ 0.00216 µM) | 0.00096 (≈ 0.00304 µM) | 2600
